These results are taken from PubChem BioAssay AID2372 (NMMLSC, 2010).

Molecules are shown by their SMILES.

The experiment has as its target Cell division control protein 42 homolog (Homo sapiens) (UniProt P60953). Nature of the experiment: compound effect on Cdc42 GTP saturation binding, late-stage follow-up, mechanism study for Ras-family GTPase inhibitor project, biochemical, nucleotide-depleted protein, Mg buffer, varying GTP (AID 2372). The following applies: GST-Cdc42 beads, BODIPY-GTP binding, flow cytometry. The essentials: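 Material: nucleotide-free GST-Cdc42 on glutathione beads; Amount: 4 µM GST-Cdc42 used for overnight bead loading at 4 °C; Medium: buffer with 1 mM MgCl2, after 10 mM EDTA stripping; Dosing: 10 µM compound or DMSO; Times: 2 min compound pre-incubation before BODIPY-GTP.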

Cell division control protein 42 homolog (Homo sapiens), sequence (P60953 whole entry, looked up): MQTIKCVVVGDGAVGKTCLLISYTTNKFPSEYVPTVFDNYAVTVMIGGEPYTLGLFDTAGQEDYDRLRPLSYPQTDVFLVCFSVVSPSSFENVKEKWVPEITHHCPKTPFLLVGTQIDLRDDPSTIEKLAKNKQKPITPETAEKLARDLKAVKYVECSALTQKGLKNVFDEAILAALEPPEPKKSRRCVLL

Regarding `COc1ccc(C2CC(c3ccccc3)=NN2c2ccc(S(N)(=O)=O)cc2)cc1` (configuration not stated), where the note is “at 10 µM, stronger effect = lower value”, the Bmax with compound is 1540. The Kd of GTP with compound (measured here: GTP affinity with 10 uM compound) was 7.16 nM.
